The nature of assay [1]: reducers of endogenous Her2 protein level, primary screen, SKBR3 breast tumor cells, AlphaScreen, ATP viability (AID 461;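 active = Her2 level under about 52% in both replicate screens, with viability over 70% of control, limit read from the data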;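 for Her2 level: lower value means less Her2 protein in the cells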;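 for viability: percent of carrier control wells set as 100% viability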). To be noted: 18-24 h, measured here: SKBR3 viability, ATP luminescence, at 10 µM.
The target in assay [2] is Receptor tyrosine-protein kinase erbB-2 (Homo sapiens) (UniProt P04626). The assay is described as above. The note with it: 18-24 h, at 10 µM, stronger effect = lower value.
The nature of assay [3]: SK-BR-3 cell growth inhibitors, pilot screen, 24 h, human (AID 572).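 Note: compound exposure lasted between 18 and 24 h rather than exactly 24 h; 100% = carrier-treated control wells.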 To be noted: SK-BR-3 viability, CellTiter-Glo luminescence, at 10 µM, stronger effect = lower value. For orientation: In ATP-based viability assays light output follows the ATP content of the culture.
The nature of assay [4]: HUVEC growth inhibition – cell-based, human, primary screen (AID 575;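 active = viability at or below 30% in both replicate assays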;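 note: 100% = median of untreated cell wells with 0.1% DMSO on each plate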). To be noted: HUVEC proliferation, CellTiter-Glo luminescence, 72 h; at 10 µM; stronger effect = lower value. In a few lines:
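Assay system: Primary human umbilical vein endothelial cells | Quantity: 1250 cells per well | Medium: Supplemented EBM, 2% fetal bovine serum | Detection: CellTiter-Glo luminescence measuring cellular ATP | Read-out: % viability vs DMSO wells | Plate: Collagen-coated 384-well format | Times: 72 h exposure, 37 °C, 5% CO2, 30 min RT equilibration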

Assay [5] is described as follows: growth inhibitors of H69AR lung tumor, primary screen, human, duplicate replicates (AID 580;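 active = viability at or under a set limit in both replicates, limit being median viability minus 3 SD, cut at about 48% in these data, passing the limit was not always enough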;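 note: 100% = mean luminescence of untreated wells and 0% = no signal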). The note with it: H69AR lung tumor cells viability, ATP luminescence, 72 h; at 10 µM; stronger effect = lower value.
A short description of assay [6]: reversal of MRP1-mediated doxorubicin resistance, pilot screen, H69AR cells, doxorubicin co-treatment (AID 601;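 active = viability loss from added drug above about 55%, and viability with drug at most 40%, in both replicates, limit read from the data, passing the limit was not always enough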). The note with it: CellTiter-Glo, 72 h, at 10 µM; for differential viability (reversal): stronger effect = higher value.
Assay [7] is described as follows: 384-well plate pilot, post-Golgi transport modulator project, inhibition of yeast transport mutant growth (AID 636; in the data active = inhibition above about 31%). The note with it: absorbance 615 nm, about 18 h, stronger effect = higher value.
Assay [8] is described as follows: growth suppression of yeast trafficking mutant, preliminary HTS, modulators of trafficking downstream of Golgi apparatus project, 1536-format plate, OD 615 nm (AID 637; in the data active = inhibition above about 30%). To be noted: yeast transport mutant growth, absorbance 615 nm, 18 h; stronger effect = higher value.
Setting [9] is: H69AR cells + 2 uM doxorubicin, measured here: viability with 2 uM doxorubicin, stronger effect = lower value.
The mark [10] stands for this setting: H69AR cells, compound alone cytotoxicity.

Data on 16 compounds can be found in PubChem BioAssay.

Calls of active or inactive are those of the source.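 Rule for the calls, unless noted: active = viability at or below 10% of carrier control in both of two separate runs; inconclusive = viability at or below 10% in only one of the two runs; inactive = the rest.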

Chain of Receptor tyrosine-protein kinase erbB-2 (Homo sapiens) (P04626 whole entry, looked up): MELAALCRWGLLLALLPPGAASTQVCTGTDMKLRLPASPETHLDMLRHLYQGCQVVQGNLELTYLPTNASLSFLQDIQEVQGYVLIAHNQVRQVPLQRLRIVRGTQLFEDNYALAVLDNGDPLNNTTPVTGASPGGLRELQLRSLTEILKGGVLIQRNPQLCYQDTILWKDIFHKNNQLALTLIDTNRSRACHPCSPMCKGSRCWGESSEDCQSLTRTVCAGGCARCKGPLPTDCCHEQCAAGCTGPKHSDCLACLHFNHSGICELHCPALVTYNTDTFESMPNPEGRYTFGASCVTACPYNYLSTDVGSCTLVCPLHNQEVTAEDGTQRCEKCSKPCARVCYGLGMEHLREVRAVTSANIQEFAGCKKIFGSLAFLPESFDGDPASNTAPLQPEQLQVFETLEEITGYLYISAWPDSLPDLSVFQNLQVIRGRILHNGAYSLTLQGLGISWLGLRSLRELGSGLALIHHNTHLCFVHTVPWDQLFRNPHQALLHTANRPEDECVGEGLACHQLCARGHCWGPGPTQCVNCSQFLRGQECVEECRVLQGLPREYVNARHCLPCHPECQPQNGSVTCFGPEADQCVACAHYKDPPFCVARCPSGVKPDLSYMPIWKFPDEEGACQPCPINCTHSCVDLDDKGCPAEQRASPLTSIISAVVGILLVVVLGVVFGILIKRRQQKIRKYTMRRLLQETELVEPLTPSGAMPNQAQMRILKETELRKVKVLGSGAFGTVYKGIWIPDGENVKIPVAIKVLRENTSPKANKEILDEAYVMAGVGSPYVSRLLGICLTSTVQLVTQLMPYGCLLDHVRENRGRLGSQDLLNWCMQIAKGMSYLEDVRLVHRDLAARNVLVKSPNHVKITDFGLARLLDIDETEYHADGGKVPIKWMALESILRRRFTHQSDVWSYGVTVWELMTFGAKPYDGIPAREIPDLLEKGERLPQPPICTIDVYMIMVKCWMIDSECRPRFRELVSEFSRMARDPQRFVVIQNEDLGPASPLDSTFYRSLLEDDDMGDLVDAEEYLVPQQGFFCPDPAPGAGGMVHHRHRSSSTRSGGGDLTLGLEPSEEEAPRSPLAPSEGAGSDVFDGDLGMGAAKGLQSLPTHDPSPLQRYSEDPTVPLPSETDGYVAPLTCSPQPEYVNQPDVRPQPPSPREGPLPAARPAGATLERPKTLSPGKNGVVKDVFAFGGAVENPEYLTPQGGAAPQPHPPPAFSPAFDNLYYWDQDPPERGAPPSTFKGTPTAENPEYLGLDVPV

As to `Cc1ccc(S(=O)(=O)N2CCN(C(=O)CN3C(=O)NC4(CCOc5ccccc54)C3=O)CC2)cc1` (stereo not given), the viability – broadly, a read-out of living cells in per cent, often relative to untreated cells – was 98.5% in assay [1]; 98.5% (inactive) in assay [3]; 102% (inactive) in assay [4]; 101% (inactive) in assay [5]; 99.8% in assay [6] (setting [9]); 101% in assay [6] (setting [10]). In addition, in assay [2], the Her2 level was 108% (inactive). Also, the differential viability (reversal) in assay [6] (H69AR cells + 2 uM doxorubicin) was 1.57% (inactive). Further, the inhibition (as a rule, the drop in the measured response relative to a control, in per cent) was 4.08% (inactive) in assay [7] and -1.09% (inactive) in assay [8].
In the case of `N#Cc1cnc(SCC(=O)Nc2ccccc2C(F)(F)F)nc1N`, the viability is 88.5% in assay [1]; 88.5% (inactive) in assay [3]; 99.7% (inactive) in assay [4]; 90.2% (inactive) in assay [5]; 88.5% in assay [6] (setting [9]); 90.2% in assay [6] (setting [10]). The Her2 level in assay [2] was 81.5% (inactive). Besides, the differential viability (reversal) in assay [6] (H69AR cells + 2 uM doxorubicin) was 1.73% (inactive). Also, the inhibition in assay [7] is -4.4% (inactive); in assay [8], 5.9% (inactive).
As for `CCSCCC(NC1=CC(=O)CC(C)(C)C1)C(=O)O` (stereo not given), the viability is 92% in assay [1]; 92% (inactive) in assay [3]; 116% (inactive) in assay [4]; 101% (inactive) in assay [5]; 94.8% in assay [6] (setting [9]); 101% in assay [6] (setting [10]). In assay [2], the Her2 level was 89% (inactive). Further, in assay [6] (H69AR cells + 2 uM doxorubicin), the differential viability (reversal) is 5.77% (inactive). Moreover, the inhibition in assay [7] is 1.58% (inactive); in assay [8], -3.45% (inactive).
With `COC(=O)c1c(C#N)c(N)nc2c1CCC2`, the viability was 117% in assay [1]; 117% (inactive) in assay [3]; 90.6% (inactive) in assay [4]; 93.7% (inactive) in assay [5]; 93.1% in assay [6] (setting [9]); 93.7% in assay [6] (setting [10]). Moreover, the Her2 level in assay [2] was 97% (inactive). Moreover, in assay [6] (H69AR cells + 2 uM doxorubicin), the differential viability (reversal) is 0.57% (inactive). Further, the inhibition is -5.2% (inactive) in assay [7] and -4.13% (inactive) in assay [8].
As for `COc1ccc(-n2c(=O)c3c4c(sc3n3c(C)nnc23)CCCC4)cc1`, the viability is 78.5% in assay [1]; 78.5% (inactive) in assay [3]; 101% (inactive) in assay [4]; 96.5% (inactive) in assay [5]; 80.9% in assay [6] (setting [9]); 96.5% in assay [6] (setting [10]). For the same compound, in assay [2], the Her2 level is 94% (inactive). Also, the differential viability (reversal) in assay [6] (H69AR cells + 2 uM doxorubicin) is 15.6% (inactive). Also, the inhibition is 0.13% (inactive) in assay [7] and -5.33% (inactive) in assay [8].
On to `CC(C)(C)c1cc(CCC(=O)N2CCNCC2)c(C(C)(C)C)cc1O`, for which the viability in assay [1] is 106%; in assay [3], 106% (inactive); in assay [4] it was 82.9% (inactive); in assay [5] it was 98.3% (inactive); in assay [6] (setting [9]), 90.3%; in assay [6] (setting [10]), 98.3%. In assay [2], the Her2 level is 85.5% (inactive). For the same compound, the differential viability (reversal) in assay [6] (H69AR cells + 2 uM doxorubicin) is 8% (inactive). The values for the inhibition in assay [7] and in assay [8] were -0.26% (inactive) and -2.46% (inactive), respectively.
`COc1cc(C(=O)N2CCC(NC(=O)C(Cc3ccc(C)cc3)NC(C)=O)CC2)cc(OC)c1OC` (stereo not given): the viability is 92% in assay [1]; 92% (inactive) in assay [3]; 97.8% (inactive) in assay [4]; 98% (inactive) in assay [5]; 90.3% in assay [6] (setting [9]); 98% in assay [6] (setting [10]). Moreover, in assay [2], the Her2 level was 86% (inactive). Further, in assay [6] (H69AR cells + 2 uM doxorubicin), the differential viability (reversal) was 7.71% (inactive). Besides, the values for the inhibition in assay [7] and in assay [8] were -2.84% (inactive) and 0.16% (inactive), respectively.
As to `CCSc1nc2ccccc2n1CC(N)=O`, the viability in assay [1] was 102%; in assay [3], 102% (inactive); in assay [4] it was 96.5% (inactive); in assay [5] it was 88.8% (inactive); in assay [6] (setting [9]), 82.2%; in assay [6] (setting [10]), 88.8%. Also, the Her2 level in assay [2] is 81% (inactive). In addition, the differential viability (reversal) in assay [6] (H69AR cells + 2 uM doxorubicin) was 6.57% (inactive). The inhibition in assay [7] is -9.04% (inactive); in assay [8], 1.9% (inactive).
Consider `CC(Sc1nc(-c2ccccc2)cc(C(F)(F)F)n1)C(=O)N1CCC(C(N)=O)CC1` (stereo not given), for which the viability in assay [1] is 100%; in assay [3], 100% (inactive); in assay [4], 85.6% (inactive); in assay [5], 91.1% (inactive); in assay [6] (setting [9]), 92.3%; in assay [6] (setting [10]) it was 91.1%. Moreover, the Her2 level in assay [2] is 87.5% (inactive). The differential viability (reversal) in assay [6] (H69AR cells + 2 uM doxorubicin) is -1.27% (inactive). Further, the inhibition in assay [7] was -0.91% (inactive); in assay [8] it was 11% (inactive).
`CCCC(C)C(=O)Nc1ccc(C(N)=O)cc1` (stereo not given): the viability is 95% in assay [1]; 95% (inactive) in assay [3]; 96% (inactive) in assay [4]; 93.1% (inactive) in assay [5]; 85.7% in assay [6] (setting [9]); 93.1% in assay [6] (setting [10]). Besides, the Her2 level in assay [2] was 93.5% (inactive). In assay [6] (H69AR cells + 2 uM doxorubicin), the differential viability (reversal) was 7.36% (inactive). In addition, the values for the inhibition in assay [7] and in assay [8] were -5.81% (inactive) and -1.33% (inactive), respectively.
For `CC(C)(C)NC(=O)Cn1nnc(-c2cccs2)n1`, the viability in assay [1] was 94%; in assay [3], 94% (inactive); in assay [4], 101% (inactive); in assay [5], 92.2% (inactive); in assay [6] (setting [9]) it was 79.1%; in assay [6] (setting [10]), 92.2%. Also, in assay [2], the Her2 level is 84% (inactive). Also, in assay [6] (H69AR cells + 2 uM doxorubicin), the differential viability (reversal) is 13.1% (inactive). The inhibition in assay [7] is -3.87% (inactive); in assay [8] it was 0% (inactive).
Regarding `COc1ccc(S(=O)(=O)n2nc(OC(=O)c3ccc(C)cc3)cc2N)cc1`, the viability in assay [1] was 92.5%; in assay [3] it was 92.5% (inactive); in assay [4], 91.6% (inactive); in assay [5], 97.7% (inactive); in assay [6] (setting [9]), 105%; in assay [6] (setting [10]) it was 97.7%. Moreover, the Her2 level in assay [2] was 72% (inactive). Also, in assay [6] (H69AR cells + 2 uM doxorubicin), the differential viability (reversal) was -7.45% (inactive). Besides, the inhibition in assay [7] is -4.47% (inactive); in assay [8], -5.67% (inactive).
For the compound `CCNC(=O)N1c2ccc(OCC)cc2C(C)=CC1(C)C`, the viability in assay [1] was 95.5%; in assay [3] it was 95.5% (inactive); in assay [4], 106% (inactive); in assay [5] it was 89.3% (inactive); in assay [6] (setting [9]), 90.8%; in assay [6] (setting [10]), 89.3%. Moreover, the Her2 level in assay [2] is 99.5% (inactive). For the same compound, in assay [6] (H69AR cells + 2 uM doxorubicin), the differential viability (reversal) is -1.44% (inactive). Further, the inhibition in assay [7] is -7.76% (inactive); in assay [8], -1.15% (inactive).
Consider `Cc1ccc2nc(SCC(=O)NCc3ccco3)c(C#N)cc2c1`, for which the viability was 90.5% in assay [1]; 90.5% (inactive) in assay [3]; 82.3% (inactive) in assay [4]; 62.2% (inactive) in assay [5]; 69.7% in assay [6] (setting [9]); 62.2% in assay [6] (setting [10]). Further, the Her2 level in assay [2] is 88.5% (inactive). In addition, the differential viability (reversal) in assay [6] (H69AR cells + 2 uM doxorubicin) is -7.5% (inactive). Also, the inhibition was -4.74% (inactive) in assay [7] and -3.27% (inactive) in assay [8].
Take `CCOc1ccc(C2CC(c3cccc(C)c3)n3ncnc3N2)cc1` (stereo not given): the viability in assay [1] was 101%; in assay [3], 101% (inactive); in assay [4], 94% (inactive); in assay [5] it was 111% (inactive); in assay [6] (setting [9]), 93.1%; in assay [6] (setting [10]) it was 111%. In assay [2], the Her2 level is 100% (inactive). In addition, in assay [6] (H69AR cells + 2 uM doxorubicin), the differential viability (reversal) is 18% (inactive). The inhibition in assay [7] was 1.41% (inactive); in assay [8] it was -3% (inactive).
`O=C1NC(Nc2ccccn2)(C(F)(F)F)C(=O)N1c1ccc(F)cc1` (stereo not given): the viability was 102% in assay [1]; 102% (inactive) in assay [3]; 107% (inactive) in assay [4]; 103% (inactive) in assay [5]; 103% in assay [6] (setting [9]); 103% in assay [6] (setting [10]). In addition, in assay [2], the Her2 level is 89% (inactive). Also, the differential viability (reversal) in assay [6] (H69AR cells + 2 uM doxorubicin) is -0.015% (inactive). Also, the inhibition in assay [7] was -5.47% (inactive); in assay [8], 1.64% (inactive).
